Screening data (PubChem BioAssay)
The entries come from a sample that favours hits as a whole.
INS-1E ATP HTS: preserves ATP levels in cytokine-treated INS-1E cells; INS-1E cytokine-induced death, ATP luminescence, 48 h; normalised: neutral wells 0, positive control 100; protection from cytokine-induced ATP loss, % at 10 µM; 0.1% of 20,000 active;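 active means mean replicate protection from cytokine-induced ATP loss at least 50% and at least 75% of replicates each reaching 50%; inconclusive means meets only one of the two criteria, mean or replicate share; inactive means fails both the mean and replicate share criteria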
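Material: INS-1E rat cells; Quantity: 8000 cells/well; Buffer or medium: phenol-red-free RPMI with 5% fetal bovine serum; Probe or stimulus: cytokine cocktail of IFN-γ, TNF-α and IL-1β; Compound dosing: single test concentration per compound, delivered by pin transfer; Incubation: 48 h co-treatment, 10 min post-lysis read; Signal: CellTiter-Glo luminescence.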
A1 apoptosis 2: blocks A1, raising caspase activity | MEF A1-2A-BIM cells, caspase-Glo luminescence, 3 h; percent of clofoctol response, DMSO zero | caspase activation, % (no concentration beside the values) | 24,000 tested, under 10 active | AID 2465; in the data active means caspase activation above about 5.9%; inconclusive means no clear call, values can overlap the other calls; inactive means below about 2.2%
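Evaluation: Caspase-3/7 activity from luminescence increase | Assay system: A1-2A-BIM mouse embryonic fibroblasts | Quantity: 2500 MEF cells/well | Medium: RPMI-1640 plus 10% FBS | Detection: Caspase-Glo 3/7 luminescence, 1 h at room temperature | Dosing: 50 nL compound per well, pinned | Timing: Cells settled overnight, compound exposure 3 h at 37 °C, 5% CO2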
T cruzi intra: intracellular Trypanosoma cruzi inhibition. intracellular Trypanosoma cruzi in host cells, plate reader. activity score (inhibition), % at 5.01 µM. 4.9% of 22,000 active. AID 651903; in the data active means activity score above about 55%; inconclusive means no clear call, values can overlap the other calls;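 further: parasites and compound incubated about four days before reading; 0% = median of neutral control wells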
Starred values were filed as active, the others as inactive.

For C[C@H](CO)N1C[C@H](C)[C@H](CN(C)Cc2ccc3c(c2)OCO3)Oc2c(NC(=O)c3nc4ccccc4s3)cccc2C1=O the results were INS-1E ATP HTS -22, A1 apoptosis 2 0 and T cruzi intra 77*.
`C[C@H](CO)N1C[C@H](C)[C@H](CN(C)S(C)(=O)=O)Oc2ncc(C#Cc3ccc(C(F)(F)F)cc3)cc2C1=O` gave A1 apoptosis 2 0 and T cruzi intra 17.
`C=C(C)[C@@H]1CC=C(/C=N/NC(=O)CCCCCCC(=O)OC)CC1` gave INS-1E ATP HTS -5, A1 apoptosis 2 0 and T cruzi intra 8.
Screening C[C@@H]1CN([C@@H](C)CO)C(=O)Cc2cc(NC(=O)Nc3ccc4c(c3)OCO4)ccc2O[C@@H]1CN(C)Cc1ccc(C(=O)Nc2ccccc2N)cc1 returned INS-1E ATP HTS -15, A1 apoptosis 2 0 and T cruzi intra 67*.
For COc1ccc(S(=O)(=O)Nc2ccc3c(c2)CC(=O)N([C@H](C)CO)C[C@H](C)[C@H](CN(C)Cc2ccc(C(=O)Nc4ccccc4N)cc2)O3)cc1 the results were INS-1E ATP HTS 53*, A1 apoptosis 2 0 and T cruzi intra 59*.
C[C@@H]1CN([C@@H](C)CO)C(=O)c2cc(NS(C)(=O)=O)ccc2O[C@@H](C)CCCCO[C@H]1CN(C)Cc1ccccc1 was read as A1 apoptosis 2 -1.
Cc1cc(C(=O)Nc2cccc3c2O[C@@H](CN(C)Cc2ccc(-c4ccccc4)cc2)[C@@H](C)CN([C@H](C)CO)C3=O)n(C)n1 was read as INS-1E ATP HTS -20, A1 apoptosis 2 -1 and T cruzi intra 64*.
Screening C[C@H]1CN([C@@H](C)CO)C(=O)c2cccc(NC(=O)c3ccncc3)c2O[C@H]1CN(C)Cc1ccncc1 returned INS-1E ATP HTS 11 and T cruzi intra -18.
C[C@H](CO)N1C[C@H](C)[C@H](CN(C)Cc2ccc(Oc3ccccc3)cc2)Oc2ccc(NC(=O)c3ccncc3)cc2CC1=O was read as INS-1E ATP HTS 5, A1 apoptosis 2 0 and T cruzi intra 27.
Screening COc1ccc(S(=O)(=O)Nc2ccc3c(c2)C(=O)N([C@H](C)CO)C[C@H](C)[C@H](CN(C)C(=O)Nc2ccc(C(F)(F)F)cc2)OCCCC[C@@H](C)O3)cc1 returned INS-1E ATP HTS -19, A1 apoptosis 2 -1 and T cruzi intra 65*.
For C[C@H](CO)N1C[C@H](C)[C@@H](CN(C)S(C)(=O)=O)Oc2ccc(NS(=O)(=O)c3ccc(Cl)cc3)cc2C1=O the results were INS-1E ATP HTS 7, A1 apoptosis 2 0 and T cruzi intra 7.
Cc1noc(C)c1S(=O)(=O)Nc1ccc2c(c1)CC(=O)N([C@@H](C)CO)C[C@H](C)[C@H](CN(C)Cc1ccc(Oc3ccccc3)cc1)O2 was read as INS-1E ATP HTS -21, A1 apoptosis 2 0 and T cruzi intra 26.
`O=C(Nc1ccccc1[N+](=O)[O-])c1ccc(CNc2nccc(-c3cccnc3)n2)cc1` gave A1 apoptosis 2 1.
For C[C@@H]1CN([C@H](C)CO)C(=O)c2cccc(NC(=O)Nc3ccccc3)c2O[C@@H]1CN(C)Cc1ccc(Cl)c(Cl)c1 the results were INS-1E ATP HTS -55 and T cruzi intra 30.
`C[C@H](CO)N1C[C@H](C)[C@H](CN(C)Cc2cccc(C(F)(F)F)c2)Oc2ncc(Br)cc2C1=O` gave A1 apoptosis 2 0 and T cruzi intra 24.
For C[C@H]1CN([C@@H](C)CO)C(=O)c2cccc(NS(=O)(=O)c3ccccc3)c2O[C@H]1CN(C)Cc1ccc(C(F)(F)F)cc1 the results were INS-1E ATP HTS 0 and T cruzi intra 31.
For C[C@H]1CN([C@@H](C)CO)C(=O)c2cccc(NS(=O)(=O)c3ccc(F)cc3)c2O[C@@H]1CN(C)Cc1ccc(-c2ccccc2)cc1 the results were INS-1E ATP HTS -7, A1 apoptosis 2 0 and T cruzi intra 18.
Screening C[C@@H]1CCCCO[C@H](CN(C)Cc2ccc(C(F)(F)F)cc2)[C@@H](C)CN([C@@H](C)CO)C(=O)c2cc(NC(=O)Nc3ccc(F)cc3)ccc2O1 returned A1 apoptosis 2 -1.
Cc1ccc(S(=O)(=O)Nc2ccc3c(c2)C(=O)N([C@@H](C)CO)C[C@@H](C)[C@@H](CN(C)C(=O)Nc2ccc(C(F)(F)F)cc2)O3)cc1 was read as INS-1E ATP HTS -25, A1 apoptosis 2 1 and T cruzi intra 68*.
Cc1ccc(S(=O)(=O)Nc2ccc3c(c2)CC(=O)N([C@H](C)CO)C[C@@H](C)[C@@H](CN(C)Cc2ccc(C(=O)Nc4ccccc4N)cc2)O3)cc1 was read as INS-1E ATP HTS -6, A1 apoptosis 2 0 and T cruzi intra 60*.
`C[C@H](CO)N1C[C@H](C)[C@@H](CN(C)Cc2ccccc2)Oc2c(NS(C)(=O)=O)cccc2C1=O` gave INS-1E ATP HTS 2, A1 apoptosis 2 0 and T cruzi intra 59*.
`C[C@@H]1CN([C@@H](C)CO)C(=O)Cc2cc(NC(=O)Nc3ccc(C(F)(F)F)cc3)ccc2O[C@@H]1CN(C)C(=O)Nc1ccc(C(F)(F)F)cc1` gave INS-1E ATP HTS -11, A1 apoptosis 2 1 and T cruzi intra 76*.
Screening C[C@@H]1CN([C@@H](C)CO)C(=O)c2cccc(NC(=O)c3ccc(-c4nccs4)cc3)c2O[C@@H]1CN(C)Cc1ccc(Cl)c(Cl)c1 returned INS-1E ATP HTS -47, A1 apoptosis 2 0 and T cruzi intra 35.
For Cc1noc(C)c1NC(=O)N(C)C[C@@H]1OCCCC[C@@H](C)Oc2ccc(NS(=O)(=O)c3ccc(F)cc3)cc2C(=O)N([C@H](C)CO)C[C@@H]1C the results were INS-1E ATP HTS -3, A1 apoptosis 2 1 and T cruzi intra -2.
C[C@@H]1CN([C@H](C)CO)C(=O)c2cc(NS(C)(=O)=O)ccc2O[C@@H](C)CCCCO[C@@H]1CN(C)C was read as A1 apoptosis 2 -1.
C[C@H](CO)N1C[C@H](C)[C@H](CN(C)C(=O)Nc2ccc(F)cc2)Oc2ccc(N(C)C)cc2C1=O was read as INS-1E ATP HTS -4, A1 apoptosis 2 0 and T cruzi intra -6.
Screening Cc1noc(C)c1NC(=O)N(C)C[C@@H]1Oc2ccc(NC(=O)Nc3ccc(C(F)(F)F)cc3)cc2C(=O)N([C@H](C)CO)C[C@H]1C returned INS-1E ATP HTS 3 and T cruzi intra 0.
For C[C@H](CO)N1C[C@H](C)[C@H](CN(C)CC2CCCCC2)Oc2c(NC(=O)c3ccncc3)cccc2C1=O the results were INS-1E ATP HTS -4 and T cruzi intra 52.
For C[C@@H]1CN([C@H](C)CO)C(=O)Cc2cc(NC(=O)Cc3ccccc3)ccc2O[C@H]1CN(C)Cc1ccc(-c2ccccc2)cc1 the results were INS-1E ATP HTS 0 and T cruzi intra 65*.
Screening C[C@@H]1CN([C@@H](C)CO)C(=O)c2cccc(NC(=O)c3ccncc3)c2O[C@H]1CN(C)C(=O)Nc1ccccc1 returned INS-1E ATP HTS 9, A1 apoptosis 2 -1 and T cruzi intra -3.
Screening C[C@@H]1CN([C@@H](C)CO)C(=O)Cc2cc(NC(=O)Nc3cccc4ccccc34)ccc2O[C@@H]1CN(C)Cc1ccccc1 returned INS-1E ATP HTS -22 and T cruzi intra 67*.
For C[C@@H]1CN([C@H](C)CO)C(=O)c2cccc(NC(=O)c3ccncc3)c2O[C@@H]1CN(C)CC1CCCCC1 the results were INS-1E ATP HTS -11, A1 apoptosis 2 0 and T cruzi intra 12.
Screening C[C@@H]1CN([C@@H](C)CO)C(=O)Cc2cc(NC(=O)Nc3ccc(C(F)(F)F)cc3)ccc2O[C@H]1CN(C)S(=O)(=O)c1ccc(Cl)cc1 returned A1 apoptosis 2 1.
